Activity calls are given as the source filed them. No cut-off for these calls is given here.
Key:
[1] = test system: Trypanosoma brucei brucei; assay: Antitrypanosomal activity against bloodstream form of Trypanosoma brucei brucei AnTat1.1A assessed as inhibition of growth in log phase at 10 uM after 48 hrs by Cell Titer Blue end-point assay; type: functional
Method in brief: (§1)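 Log-phase bloodstream-form cells were seeded at 1×10^5 cells/mL and exposed to compound at a single concentration (0.2% DMSO) for 48 h (4 doublings). AnTat1.1A cells were grown in HMI-9 with 10% FBS and 10% Serum Plus. 90-13 cells were grown in HMI-9 with G418 (2.5 μg/mL) and hygromycin B (5 μg/mL). Cells were pelleted and incubated 3 h at 37°C with CellTiter-Blue. Fluorescence was read at 560/590 nm, background-subtracted and normalized to DMSO controls.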

[2] = test system: Trypanosoma brucei brucei; assay: Antitrypanosomal activity against bloodstream form of Trypanosoma brucei brucei assessed as inhibition of growth in log phase at 1 uM after 48 hrs by Cell Titer Blue end-point assay; settings: read-out: GI
[3] = test system: Trypanosoma brucei brucei; assay: Antitrypanosomal activity against bloodstream form of Trypanosoma brucei brucei Lister 427 90-13 assessed as inhibition of growth in log phase at 1 uM after 48 hrs by Cell Titer Blue end-point assay; type: functional; settings: Lister 427 90-13, 48 h; method in brief: as §1
[4] = test system: Trypanosoma brucei rhodesiense; assay: Antitrypanosomal activity against bloodstream form of Trypanosoma brucei rhodesiense YTat1.1 assessed as inhibition of growth in log phase after 48 hrs by Cell Titer Blue end-point assay; type: functional, organism-based; settings: YTat1.1, 48 h
Method in brief: (§2)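 Dose-response: at least 8 final concentrations (50 nM–8 μM, 0.2% DMSO), each in triplicate, on log-phase bloodstream-form cells at 1×10^5 cells/mL. Incubation was 48 h at 37°C, 5% CO2, followed by a 3 h CellTiter-Blue fluorescence read with background subtracted. EC50 was derived from inhibition curves. YTat1.1 was culture-adapted from rat blood in HMI-9 with FBS and Serum Plus; its data come from 2–3 independent experiments. 90-13 was grown in HMI-9 with G418 and hygromycin B.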

[5] = Selectivity ratio of EC50 for human MOLT4 cells to EC50 for bloodstream form of Trypanosoma brucei rhodesiense YTat1.1; type: ADME, cell-based, MOLT-4; settings: read-out: Ratio EC50
Method in brief: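 Ratio of MOLT-4 EC50 to YTat1.1 EC50. MOLT-4 cells were grown in RPMI 1640 with 20% FBS, seeded at 5×10^4 cells/mL and grown 24 h before compound was added. Treatment used 8 triplicate concentrations between 50 nM and 30 μM for 4 days, followed by a 3 h CellTiter-Blue read at 37°C. The parasite EC50 came from a 48 h CellTiter-Blue dose-response (50 nM–8 μM).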

[6] = test system: Trypanosoma brucei brucei; assay: Antitrypanosomal activity against bloodstream form of Trypanosoma brucei brucei AnTat1.1A assessed as inhibition of growth in log phase at 1 uM after 48 hrs by Cell Titer Blue end-point assay; type: functional; method in brief: as §1
[7] = test system: Trypanosoma brucei brucei; assay: Antitrypanosomal activity against bloodstream form of Trypanosoma brucei brucei Lister 427 90-13 assessed as inhibition of growth in log phase at 10 uM after 48 hrs by Cell Titer Blue end-point assay; type: functional; settings: Lister 427 90-13, 48 h; method in brief: as §1
[8] = test system: Trypanosoma brucei brucei; assay: Antitrypanosomal activity against bloodstream form of Trypanosoma brucei brucei Lister 427 90-13 assessed as inhibition of growth in log phase after 48 hrs by Cell Titer Blue end-point assay; type: functional, organism-based; settings: Lister 427 90-13, 48 h; method in brief: as §2
[9] = test system: MOLT-4; assay: Cytotoxicity against human MOLT4 cells assessed as inhibition of cell growth after 4 days by Cell Titer Blue end-point assay; type: cell-based; settings: MOLT-4, 96 h
Method in brief: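 MOLT-4 cells in RPMI 1640 with 20% FBS were seeded at 5×10^4 cells/mL and grown 24 h before inhibitor was added. There were 8 concentrations in triplicate, spanning 50 nM to 30 μM final. Treatment lasted 4 days, then CTB was added for 3 h at 37°C. Fluorescence was read at 560Ex/590Em, with cell-free background subtracted and DMSO-only wells taken as 100%. EC50 was fitted from inhibition curves.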

[10] = test system: Trypanosoma brucei; assay: Inhibition of NH3-AU1 epitope-tagged recombinant Trypanosoma brucei AUK1 expressed in procyclic form trypanosome AnTat1.1 assessed as decrease in myelin basic protein phosphorylation at 500 nM preincubated for 5 mins by pull down assay in presence of [gamma-32P]ATP
Method in brief: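 AU1-tagged TbAUK1 came from procyclic AnTat1.1 cells pretreated with 16 μM MG132 for 3 h. Lysate was pre-cleared and immunoprecipitated overnight at 4°C on AU1 beads. Bead kinase was mixed with 160 μg myelin basic protein in Hepes/KCl/NaF/MgCl2/DTT buffer, pH 7.4, with drug preincubated 5 min. Reactions were started with 8 μM ATP plus [γ-32P]ATP and run 30 min at 30°C. Products were read by SDS-PAGE autoradiography.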

Structure (SMILES)	inhibition at 10 µM [1] [%]	inhibition of growth at 1 µM [2] [%]	inhibition at 1 µM [3] [%]	EC50 [4] [µM]	selectivity ratio [5]	inhibition at 1 µM [6] [%]	inhibition at 10 µM [7] [%]	EC50 [8] [µM]	EC50 [9] [µM]	inhibition [10]
CC(C)C(C(=O)N1Cc2[nH]nc(NC(=O)c3ccc(N4CCN(C)CC4)cc3)c2C1)c1ccccc1 (racemic)	99	> 60	62	0.4	6.3	99	100	0.67	–	–
Cc1ccc(C)c(CC(=O)N2Cc3[nH]nc(NC(=O)c4ccc(N5CCN(C)CC5)cc4)c3C2)c1	99	> 60	18	1.2	2.2	34	100	–	2.65	–
CN1CCN(c2ccc(C(=O)Nc3n[nH]c4c3CN(C(=O)Cc3cc(F)cc(F)c3F)C4)cc2)CC1	99	> 60	26	2	1.2	44	94	–	2.31	–
Cc1[nH]c2ccccc2c1CC(=O)N1Cc2[nH]nc(NC(=O)c3ccc(N4CCN(C)CC4)cc3)c2C1	98	> 60	34	1.2	1	62	63	–	–	–
CN1CCN(c2ccc(C(=O)Nc3n[nH]c4c3CN(C(=O)Cc3cc(F)ccc3F)C4)cc2)CC1	98	–	37	–	–	6	97	–	–	–
Cc1ccc(C(C)C(=O)N2Cc3[nH]nc(NC(=O)c4ccc(N5CCN(C)CC5)cc4)c3C2)cc1 (racemic)	100	> 60	19	0.86	6.4	19	100	–	5.48	–
CN1CCN(c2ccc(C(=O)Nc3n[nH]c4c3CN(C(=O)Cc3ccc(F)c(F)c3)C4)cc2)CC1	98	–	29	–	–	18	53	–	–	–
CN1CCN(c2ccc(C(=O)Nc3n[nH]c4c3CN(C(=O)Cc3c(F)ccc(F)c3F)C4)cc2)CC1	98	> 60	14	0.32	6.9	52	77	–	2.22	–
Cc1cc(C)cc(CC(=O)N2Cc3[nH]nc(NC(=O)c4ccc(N5CCN(C)CC5)cc4)c3C2)c1	99	> 60	26	1.04	4.3	85	100	2.56	4.46	–
CN1CCN(c2ccc(C(=O)Nc3n[nH]c4c3CN(C(=O)CC3CC(=O)c5ccccc53)C4)cc2)CC1 (racemic)	79	–	27	–	–	34	35	–	–	–
CN1CCN(c2ccc(C(=O)Nc3n[nH]c4c3CN(C(=O)Cc3c(F)cc(F)cc3F)C4)cc2)CC1	100	–	41	–	–	23	72	–	–	–
CN1CCN(c2ccc(C(=O)Nc3n[nH]c4c3CN(C(=O)Cc3ccc(F)cc3F)C4)cc2)CC1	98	–	40	–	–	6	62	–	–	–
Cc1nc(C)c(CC(=O)N2Cc3[nH]nc(NC(=O)c4ccc(N5CCN(C)CC5)cc4)c3C2)s1	35	–	6	–	–	13	12	–	–	–
CN1CCN(c2ccc(C(=O)Nc3n[nH]c4c3CN(C(=O)Cc3cccc(Cl)c3)C4)cc2)CC1	98	> 60	33	0.58	6.9	35	98	0.85	4	–
COC(C(=O)N1Cc2[nH]nc(NC(=O)c3ccc(N4CCN(C)CC4)cc3)c2C1)c1ccccc1 (racemic)	97	> 60	15	0.61	6.8	77	25	–	4.13	–
Cc1nc(CC(=O)N2Cc3[nH]nc(NC(=O)c4ccc(N5CCN(C)CC5)cc4)c3C2)cs1	53	–	8	–	–	23	14	–	–	–
CN1CCN(c2ccc(C(=O)Nc3n[nH]c4c3CN(C(=O)Cc3cccc5ccccc35)C4)cc2)CC1	98	> 60	26	0.61	23	82	100	–	14.2	–
CN1CCN(c2ccc(C(=O)Nc3n[nH]c4c3CN(C(=O)Cc3cc(F)cc(F)c3)C4)cc2)CC1	98	> 60	37	0.91	0.7	98	99	0.59	0.63	–
CCS(=O)(=O)Nc1ccc2c(c1)/C(=C(/Nc1ccc(CN3CCCCC3)cc1)c1ccccc1)C(=O)N2	–	–	–	–	–	–	–	–	–	Active
CN1CCN(c2ccc(C(=O)Nc3n[nH]c4c3CN(C(=O)Cc3c(F)cccc3F)C4)cc2)CC1	97	–	32	–	–	20	66	–	–	–
